The values that follow come from PubChem BioAssay.

Test [1] is described as follows: reducers of endogenous Her2 protein level, primary screen, SKBR3 breast tumor cells, AlphaScreen, ATP viability (AID 461).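 On Her2 level: lower value means less Her2 protein in the cells.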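 On viability: percent of carrier control wells set as 100% viability.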 The conditions noted are these: 18-24 h, measured here: SKBR3 viability, ATP luminescence, at 10 µM.
Test [2] has as its target Receptor tyrosine-protein kinase erbB-2 (Homo sapiens) (UniProt P04626). Described as above. The conditions noted are these: 18-24 h, at 10 µM, stronger effect = lower value.
Test [3] is described as follows: SK-BR-3 cell growth inhibitors, pilot screen, 24 h, human (AID 572;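 active means viability at or below 10% of carrier control in both of two separate runs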;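 further: compound exposure lasted between 18 and 24 h rather than exactly 24 h; 100% = carrier-treated control wells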). As to conditions: SK-BR-3 viability, CellTiter-Glo luminescence, at 10 µM, stronger effect = lower value. In general terms: ATP-based viability assays read luminescence as a measure of living cells.
Test [4] is described as follows: HUVEC growth inhibition – cell-based, human, primary screen (AID 575;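 active means viability at or below 30% in both replicate assays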;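 further: 100% = median of untreated cell wells with 0.1% DMSO on each plate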). As to conditions: HUVEC proliferation, CellTiter-Glo luminescence, 72 h; at 10 µM; stronger effect = lower value. In short, it runs like this:
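Test system: primary human umbilical vein endothelial cells. Quantity: 1250 cells/well. Compound: single 10 µM dose, 0.1% DMSO, from 5x medium stock. Timing: 72 h treatment at 37 °C. Detection: ATP-based CellTiter-Glo luminescent read. Benchmarks: vehicle and MePR control wells. Format: 384-well plates coated with collagen.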

A short description of test [5]: growth inhibitors of H69AR lung tumor, primary screen, human, duplicate replicates (AID 580;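 active means viability at or under a set limit in both replicates, limit being median viability minus 3 SD, cut at about 48% in these data, passing the limit was not always enough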;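 further: 100% = mean luminescence of untreated wells and 0% = no signal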). The conditions noted are these: H69AR lung tumor cells viability, ATP luminescence, 72 h; at 10 µM; stronger effect = lower value.
The nature of test [6]: reversal of MRP1-mediated doxorubicin resistance, pilot screen, H69AR cells, doxorubicin co-treatment (AID 601;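 active means viability loss from added drug above about 55%, and viability with drug at most 40%, in both replicates, limit read from the data, passing the limit was not always enough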). As to conditions: CellTiter-Glo, 72 h, at 10 µM; for differential viability (reversal): stronger effect = higher value.
A short description of test [7]: 384-well plate pilot, post-Golgi transport modulator project, inhibition of yeast transport mutant growth (AID 636; in the data active means inhibition above about 31%). As to conditions: absorbance 615 nm, about 18 h, stronger effect = higher value.
Test [8] in a line: growth suppression of yeast trafficking mutant, preliminary HTS, modulators of trafficking downstream of Golgi apparatus project, 1536-format plate, OD 615 nm (AID 637; in the data active means inhibition above about 30%). The conditions noted are these: yeast transport mutant growth, absorbance 615 nm, 18 h; stronger effect = higher value.
Setting [9] is: H69AR cells + 2 uM doxorubicin, measured here: viability with 2 uM doxorubicin, stronger effect = lower value.
The mark [10] stands for this setting: H69AR cells, compound alone cytotoxicity.

Each structure is given as a SMILES string. Activity calls are given as the source filed them.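 How the source made its calls, unless noted: active means Her2 level under about 52% in both replicate screens, with viability over 70% of control (limit read from the data); inconclusive means Her2 under the limit in one screen only, or viability under 70%; inactive means Her2 level above the set limit.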

Chain of Receptor tyrosine-protein kinase erbB-2 (Homo sapiens) (P04626 whole entry, looked up): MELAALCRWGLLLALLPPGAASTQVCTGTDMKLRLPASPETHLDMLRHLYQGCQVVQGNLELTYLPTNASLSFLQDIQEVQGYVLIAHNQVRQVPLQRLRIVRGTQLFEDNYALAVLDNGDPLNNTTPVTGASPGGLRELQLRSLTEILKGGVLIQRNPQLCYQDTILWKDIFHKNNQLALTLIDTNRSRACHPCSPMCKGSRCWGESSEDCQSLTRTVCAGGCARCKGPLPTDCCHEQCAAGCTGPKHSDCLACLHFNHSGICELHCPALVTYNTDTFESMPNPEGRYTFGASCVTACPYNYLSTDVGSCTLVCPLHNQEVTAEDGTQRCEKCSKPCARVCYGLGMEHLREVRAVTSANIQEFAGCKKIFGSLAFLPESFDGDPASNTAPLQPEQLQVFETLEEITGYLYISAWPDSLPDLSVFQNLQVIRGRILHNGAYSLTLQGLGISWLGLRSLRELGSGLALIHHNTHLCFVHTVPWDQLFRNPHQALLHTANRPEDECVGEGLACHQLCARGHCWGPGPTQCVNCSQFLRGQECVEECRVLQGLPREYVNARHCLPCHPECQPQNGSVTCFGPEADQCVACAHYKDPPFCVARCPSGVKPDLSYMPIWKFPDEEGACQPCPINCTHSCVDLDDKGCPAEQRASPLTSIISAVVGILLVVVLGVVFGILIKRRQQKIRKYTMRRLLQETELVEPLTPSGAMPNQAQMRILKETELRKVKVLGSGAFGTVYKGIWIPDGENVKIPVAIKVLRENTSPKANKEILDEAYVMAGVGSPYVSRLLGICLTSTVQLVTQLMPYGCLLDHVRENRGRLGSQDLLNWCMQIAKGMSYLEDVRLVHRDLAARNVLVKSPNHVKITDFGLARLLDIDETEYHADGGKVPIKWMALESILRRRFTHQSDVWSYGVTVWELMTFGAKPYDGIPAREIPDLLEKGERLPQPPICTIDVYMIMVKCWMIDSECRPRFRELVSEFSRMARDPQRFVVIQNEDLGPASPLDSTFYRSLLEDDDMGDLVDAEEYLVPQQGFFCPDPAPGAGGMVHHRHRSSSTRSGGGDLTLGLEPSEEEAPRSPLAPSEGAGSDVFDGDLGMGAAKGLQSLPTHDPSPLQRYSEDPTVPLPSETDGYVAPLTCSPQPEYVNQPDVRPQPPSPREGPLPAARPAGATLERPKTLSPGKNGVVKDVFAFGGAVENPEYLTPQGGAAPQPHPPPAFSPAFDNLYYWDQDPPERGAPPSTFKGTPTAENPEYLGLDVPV

Turning to `Cc1cnnc2c1-c1nonc1CC2`, the viability in test [1] is 94.5%; in test [3], 94.5% (inactive); in test [4], 87.4% (inactive); in test [5] it was 105% (inactive); in test [6] (setting [9]), 90.1%; in test [6] (setting [10]) it was 105%. Moreover, in test [2], the Her2 level is 102% (inactive). In addition, the differential viability (reversal) in test [6] (H69AR cells + 2 uM doxorubicin) was 15.2% (inactive). Further, the inhibition in test [7] was -6.13% (inactive); in test [8], 2.74% (inactive).

`O=C(COc1ccc(S(=O)(=O)NC2CCCCC2)cc1Cl)NCC1CCCO1` (stereo not given): the viability in test [1] was 88.5%; in test [3], 88.5% (inactive); in test [4], 98.6% (inactive); in test [5], 89.4% (inactive); in test [6] (setting [9]), 89%; in test [6] (setting [10]), 89.4%. Further, the Her2 level in test [2] is 98% (inactive). In test [6] (H69AR cells + 2 uM doxorubicin), the differential viability (reversal) is 0.36% (inactive). The inhibition was -5.07% (inactive) in test [7] and -7.78% (inactive) in test [8].

As for `Cc1cc(OCC(=O)Nc2ccc3oc(-c4ccncc4)nc3c2)ccc1Cl`, the viability was 92.5% in test [1]; 92.5% (inactive) in test [3]; 68% (inactive) in test [4]; 60.1% (inactive) in test [5]; 58.7% in test [6] (setting [9]); 60.1% in test [6] (setting [10]). Besides, the Her2 level in test [2] is 121% (inactive). In addition, the differential viability (reversal) in test [6] (H69AR cells + 2 uM doxorubicin) was 1.31% (inactive). Besides, the results for the inhibition in test [7] and in test [8] were 3.95% (inactive) and 8.85% (inactive), respectively.

For the compound `Cc1cc(NC(=O)c2cnn3cccnc23)no1`, the viability is 101% in test [1]; 101% (inactive) in test [3]; 97% (inactive) in test [4]; 97.8% (inactive) in test [5]; 93.5% in test [6] (setting [9]); 97.8% in test [6] (setting [10]). Also, the Her2 level in test [2] was 108% (inactive). In addition, in test [6] (H69AR cells + 2 uM doxorubicin), the differential viability (reversal) is 4.21% (inactive). For the same compound, the inhibition in test [7] was -0.92% (inactive); in test [8], -5.65% (inactive).

For the compound `CCOC(=O)N1CCC(O)(c2cc(C)c(C)cc2C)CC1`, the viability in test [1] was 102%; in test [3] it was 102% (inactive); in test [4], 109% (inactive); in test [5], 99.4% (inactive); in test [6] (setting [9]), 90.2%; in test [6] (setting [10]), 99.4%. For the same compound, the Her2 level in test [2] is 95.5% (inactive). Besides, the differential viability (reversal) in test [6] (H69AR cells + 2 uM doxorubicin) was 9.24% (inactive). Moreover, the inhibition in test [7] is -4.19% (inactive); in test [8] it was -5% (inactive).

Consider `CCn1c(=O)n(CC(=O)N(C)Cc2ccccc2)c(=O)c2ccccc21`, for which the viability was 110% in test [1]; 110% (inactive) in test [3]; 75.7% (inactive) in test [4]; 91.8% (inactive) in test [5]; 90.8% in test [6] (setting [9]); 91.8% in test [6] (setting [10]). Also, the Her2 level in test [2] is 93.5% (inactive). In addition, the differential viability (reversal) in test [6] (H69AR cells + 2 uM doxorubicin) is 1.03% (inactive). Further, the inhibition in test [7] was 1.18% (inactive); in test [8] it was -0.48% (inactive).

As for `COc1ccc(-n2ccnc2SCC(=O)NCc2ccc3c(c2)OCO3)cc1`, the viability in test [1] was 128%; in test [3] it was 128% (inactive); in test [4], 95.3% (inactive); in test [5], 87.2% (inactive); in test [6] (setting [9]) it was 92.6%; in test [6] (setting [10]) it was 87.2%. For the same compound, the Her2 level in test [2] was 89.5% (inactive). Further, the differential viability (reversal) in test [6] (H69AR cells + 2 uM doxorubicin) was -5.35% (inactive). In addition, the figures for the inhibition in test [7] and in test [8] were -2.73% (inactive) and -1.9% (inactive), respectively.

Take `Cn1c(=O)c2c(nc(SCCCC#N)n2Cc2ccccc2F)n(C)c1=O`: the viability in test [1] is 79.5%; in test [3], 79.5% (inactive); in test [4], 95.8% (inactive); in test [5] it was 71.2% (inactive); in test [6] (setting [9]), 75.8%; in test [6] (setting [10]), 71.2%. For the same compound, in test [2], the Her2 level is 84.5% (inactive). For the same compound, the differential viability (reversal) in test [6] (H69AR cells + 2 uM doxorubicin) is -4.56% (inactive). Further, the inhibition in test [7] was -3.47% (inactive); in test [8] it was -3.67% (inactive).

`O=C(CSc1ncnc2sc3c(c12)CCCCC3)NCc1ccco1`: the viability in test [1] was 92.5%; in test [3] it was 92.5% (inactive); in test [4] it was 41.3% (inactive); in test [5], 18% (active); in test [6] (setting [9]), 70.1%; in test [6] (setting [10]) it was 18%. Besides, the Her2 level in test [2] is 61% (inactive). Moreover, in test [6] (H69AR cells + 2 uM doxorubicin), the differential viability (reversal) is -52.1% (inactive). The inhibition in test [7] was -2.63% (inactive); in test [8] it was -3.65% (inactive).

For the compound `Cc1ccc(/C(O)=C2\C(=O)C(=O)N(CCCN(C)C)C2c2ccccn2)cc1` (stereo not given), the viability in test [1] was 101%; in test [3], 101% (inactive); in test [4], 118% (inactive); in test [5], 104% (inactive); in test [6] (setting [9]), 108%; in test [6] (setting [10]), 104%. Further, in test [2], the Her2 level is 93% (inactive). Further, the differential viability (reversal) in test [6] (H69AR cells + 2 uM doxorubicin) was -4.14% (inactive). For the same compound, the inhibition in test [7] was -1.84% (inactive); in test [8], 4.43% (inactive).

Consider `CCN(CC)Cc1nc2c(c(=O)[nH]1)C1(CCCCC1)Cc1ccccc1-2`, for which the viability in test [1] was 87%; in test [3], 87% (inactive); in test [4], 93.6% (inactive); in test [5] it was 72.8% (inactive); in test [6] (setting [9]), 91.7%; in test [6] (setting [10]) it was 72.8%. For the same compound, the Her2 level in test [2] is 82.5% (inactive). Also, in test [6] (H69AR cells + 2 uM doxorubicin), the differential viability (reversal) was -18.9% (inactive). Moreover, the inhibition was -5.07% (inactive) in test [7] and 0.16% (inactive) in test [8].

`Cc1cccc(N(CC(N)=O)S(C)(=O)=O)c1C`: the viability in test [1] is 102%; in test [3] it was 102% (inactive); in test [4] it was 107% (inactive); in test [5], 92% (inactive); in test [6] (setting [9]), 87.2%; in test [6] (setting [10]), 92%. In addition, the Her2 level in test [2] was 100% (inactive). In test [6] (H69AR cells + 2 uM doxorubicin), the differential viability (reversal) is 4.79% (inactive). For the same compound, the inhibition is -2.76% (inactive) in test [7] and 0.82% (inactive) in test [8].

Take `COc1ccc2[nH]c(=O)c(CN(C(=O)c3cccnc3)c3ccccc3OC)cc2c1`: the viability in test [1] was 104%; in test [3], 104% (inactive); in test [4] it was 90.8% (inactive); in test [5], 89.1% (inactive); in test [6] (setting [9]) it was 91.3%; in test [6] (setting [10]), 89.1%. Besides, in test [2], the Her2 level is 97% (inactive). For the same compound, the differential viability (reversal) in test [6] (H69AR cells + 2 uM doxorubicin) was -2.19% (inactive). The inhibition in test [7] was -6% (inactive); in test [8] it was -0.16% (inactive).

For `CCCn1c2c(c(O)c(C(=O)Nc3ccc(C)cn3)c1=O)CCCC2`, the viability in test [1] was 102%; in test [3], 102% (inactive); in test [4], 96.8% (inactive); in test [5] it was 88% (inactive); in test [6] (setting [9]), 97.9%; in test [6] (setting [10]), 88%. Besides, the Her2 level in test [2] is 82.5% (inactive). In addition, the differential viability (reversal) in test [6] (H69AR cells + 2 uM doxorubicin) was -9.88% (inactive). Moreover, the inhibition in test [7] was -2.89% (inactive); in test [8] it was -5.81% (inactive).

By viability is commonly meant a read-out of living cells in per cent, often relative to untreated cells. What is called inhibition is the drop in the measured response relative to a control, in per cent.
